ChEMBL document CHEMBL1938290, “Synthesis of 5-benzyl-2-phenylpyrazolo[1,5-a]pyrazin-4,6(5H,7H)-dione derivatives and discovery of an apoptosis inducer for H322 lung cancer cells” (Bioorg Med Chem Lett, 2012)
The source made the active and inactive calls. The rule behind the calls is not given here.

Assays:
A549 [1] = assay: Cytotoxicity against human A549 cells expressing wild type p53 at 40 uM after 48 hrs by SRB assay; format: functional, cell-based
Method in brief: (§1)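 A549 (p53 wild-type) lung cancer cells exposed to compound at 20 or 40 µM for 24 or 48 h respectively. Growth/viability then measured by SRB staining with a spectrophotometric read-out, expressed as % of untreated control.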

A549 [2] = assay: Cytotoxicity against human A549 cells expressing wild type p53 at 20 uM after 24 hrs by SRB assay; format: functional, cell-based; method in brief: as §1
[3] = (§2) Cytotoxicity against human NCI-H322 cells expressing p53 mutant after 24 hrs by SRB assay; format: functional, cell-based; conditions: NCI-H322, 24 h
Method in brief: (§3)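 H322 cells exposed to 10, 20, 30 or 40 µM, alongside untreated control, for 24 h. SRB viability read by spectrophotometer. Mean ± SE, n = 3. IC50 taken from the dose–response at 24 h.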

NCI-H322 [4] = assay: as §2; format: functional, cell-based; method in brief: as §3
NCI-H322 [5] = assay: Induction of apoptosis in human NCI-H322 cells assessed as chromatin condensation at 10 to 40 uM after 24 hrs by Hoechst 33258 staining-based fluorescent microscopy; format: functional, cell-based
Method in brief: (§4)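 H322 cells cultured 24 h with compound or vehicle (0.1% DMSO), then stained with Hoechst 33258. Viewed by fluorescence microscopy at 400×, scoring condensed chromatin and nuclear granulation (blue fluorescence). Apoptotic cell ratio expressed vs control as mean ± SE, n = 3.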

NCI-H322 [6] = assay: Induction of apoptosis in human NCI-H322 cells assessed as nuclear granulation at 10 to 40 uM after 24 hrs by Hoechst 33258 staining-based fluorescent microscopy; format: functional, cell-based; method in brief: as §4
HUVEC = assay: Cytotoxicity against HUVEC up to 40 uM by SRB assay; format: cell-based; conditions: human
[7] = Solubility of the compound; format: physicochemical
NCI-H322 [8] = assay: Cytotoxicity against human NCI-H322 cells expressing p53 mutant at 20 uM after 24 hrs by SRB assay; format: functional, cell-based
Method in brief: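 H322 (p53-mutant) cells treated at 20 µM or left untreated for 24 h. Viability measured by SRB assay and given as % of untreated control. Mean ± SE, n = 3, significance P < 0.05 vs control.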

Compound | Activity (A549 [1]) | Activity (A549 [2]) | further results
O=C1Cn2nc(-c3ccccc3)cc2C(=O)N1CCc1ccc(F)cc1 | inactive | inactive | –
O=C1Cn2nc(-c3ccc(Cl)cc3)cc2C(=O)N1CCc1ccc(F)cc1 | inactive | inactive | –
COc1cccc(CCN2C(=O)Cn3nc(-c4ccccc4)cc3C2=O)c1 | inactive | inactive | –
O=C1Cn2nc(-c3ccc(Cl)cc3)cc2C(=O)N1CCc1ccccc1 | inactive | inactive | –
COc1ccc(-c2cc3n(n2)CC(=O)N(CCc2ccc(F)cc2)C3=O)cc1 | inactive | inactive | –
COc1ccc(-c2cc3n(n2)CC(=O)N(CCc2ccccc2)C3=O)cc1 | inactive | inactive | IC50 [3]: 28.5 µM; Activity (NCI-H322 [4]): Dose-dependent effect; Activity (NCI-H322 [5]): Active; Activity (NCI-H322 [6]): Active; Activity (HUVEC): Non-toxic
O=C1Cn2nc(-c3ccccc3)cc2C(=O)N1CCc1ccccc1 | inactive | inactive | –
COc1ccc(-c2cc3n(n2)CC(=O)N(Cc2ccccc2)C3=O)cc1 | inactive | inactive | solubility [7]: Insoluble; Activity (NCI-H322 [8]): Active
O=C1Cn2nc(-c3ccccc3)cc2C(=O)N1Cc1ccccc1 | inactive | inactive | –
COc1cccc(CCN2C(=O)Cn3nc(-c4ccc(Cl)cc4)cc3C2=O)c1 | inactive | inactive | –
COc1ccc(-c2cc3n(n2)CC(=O)N(CCc2cccc(OC)c2)C3=O)cc1 | inactive | inactive | –
O=C1Cn2nc(-c3ccc(Cl)cc3)cc2C(=O)N1Cc1ccccc1 | inactive | inactive | –
